Compound activity: PubChem BioAssay, several laboratories
Compounds with a hit are over-represented: about 6.7% of the library has one in this group of screens.
T cruzi inh: blocks replication of Trypanosoma cruzi. T. cruzi beta-gal in NIH3T3, luminescence, 90 h. inhibition, % (test concentration not listed). 300,000 tested, 1.4% active. AID 1885;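 active = mean inhibition across valid replicates above about 55%, limit read from the data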;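 also: signal also drops with host cell toxicity which is not excluded here; 0% = plate median of DMSO wells and 100% = zero luminescence signal; higher percent means less beta-gal luminescence so fewer parasites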
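Assay system: NIH/3T3 host cells with β-galactosidase reporter T. cruzi; input: 5,000 host fibroblasts per well; compound: single 50 nL compound addition per well in DMSO; timing: ≥90 h infection period, 3 h prior cell attachment; measured by: GalScreen β-gal luminescence, detergent lysis, 60 min; evaluation: percent inhibition of parasite-derived β-gal signal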
CHOP inhibitor: CHOP inhibition in unfolded protein response | 220,000 tested, 3.8% active | inhibition, % at 10 µM | CHO-K1 CHOP-promoter luciferase, tunicamycin-induced, 15-18 h;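 active = compounds that reduced the stress-induced luciferase reporter signal by more than about 70% of percent inhibition, limit read from the data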;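 also: 0% = tunicamycin plus vehicle and 100% = wells without tunicamycin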
Beta cell apopt: blocks beta cell apoptosis | INS-1E cytokine-induced death, ATP luminescence, 48 h; percent of positive-control rescue, neutral wells zero | protection from apoptosis, % (concentration not given with the values) | 300,000 tested, 0.8% active | AID 435005;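 active = Every replicate reaches about 75%, or at least half do and their mean reaches it too, limit read from the data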;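 also: 0% = cytokine-treated negative control wells and 100% = positive control rescue; higher means more ATP so stronger rescue from cytokine killing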
CSC inhib: cancer stem cell inhibition; cancer stem cell-like cells viability, luminescence; inhibition, % at 7.5 µM; 300,000 tested, 1.1% active; in the data active = inhibition above about 75%; tested in HMLE shEcad cells
PREPL inhibitor: human PREPL enzyme inhibition; AID 2751; Q4J6C6; recombinant PREPL, fluorescence polarization activity-based probe; 320,000 tested, 0.68% active; inhibition, % at 5.96 µM; in the data active = inhibition above about 43%;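 also: 0% = enzyme with DMSO and 100% = wells lacking enzyme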
Target sequence (Q4J6C6 whole entry, looked up): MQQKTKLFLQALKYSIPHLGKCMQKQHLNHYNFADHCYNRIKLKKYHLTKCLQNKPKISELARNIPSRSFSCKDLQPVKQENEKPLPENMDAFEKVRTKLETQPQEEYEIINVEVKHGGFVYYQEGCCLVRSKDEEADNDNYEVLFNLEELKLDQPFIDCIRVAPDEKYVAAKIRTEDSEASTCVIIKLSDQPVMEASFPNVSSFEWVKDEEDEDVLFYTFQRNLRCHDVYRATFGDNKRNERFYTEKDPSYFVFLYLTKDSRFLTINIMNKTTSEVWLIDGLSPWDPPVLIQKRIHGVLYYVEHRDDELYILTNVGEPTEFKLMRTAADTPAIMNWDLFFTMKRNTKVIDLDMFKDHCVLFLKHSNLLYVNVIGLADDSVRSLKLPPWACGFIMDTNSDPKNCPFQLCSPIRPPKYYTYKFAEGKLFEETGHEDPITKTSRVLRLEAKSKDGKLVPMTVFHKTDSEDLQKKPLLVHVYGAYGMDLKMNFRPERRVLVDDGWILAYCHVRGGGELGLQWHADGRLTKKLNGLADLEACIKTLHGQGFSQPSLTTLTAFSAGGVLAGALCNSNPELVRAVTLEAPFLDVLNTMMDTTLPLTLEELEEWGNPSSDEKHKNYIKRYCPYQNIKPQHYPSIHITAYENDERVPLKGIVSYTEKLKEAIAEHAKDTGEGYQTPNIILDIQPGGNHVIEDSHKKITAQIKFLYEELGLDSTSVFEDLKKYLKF
GRIN3A LBD mod: modulates the human NR3A ligand-binding domain. NR3A LBD differential scanning fluorimetry, Tm shift; 0% = protein alone, 100% = glycine-bound protein. Tm shift relative to glycine control, % at 25 µM. 340,000 tested, 2.5% active. AID 1259313;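 active = melting temperature shift of at least 10% of the positive control shift, at one fixed dose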
CHOP inh conf: confirmation of CHOP induction inhibitors; shares compounds with CHOP inhibitor; CHO-CHOP promoter luciferase reporter, tunicamycin-induced, luminescence; inhibition, % at 10 µM; 2,100 tested, 45% active;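 active = mean of three repeat readings of reporter signal inhibition above a set limit, cut at about 70% in these data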;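 also: 0% = tunicamycin plus vehicle and 100% = wells lacking tunicamycin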
* = called active by the depositor; · = no result given.

SMILES | T cruzi inh | CHOP inhibitor | Beta cell apopt | CSC inhib | PREPL inhibitor | GRIN3A LBD mod | CHOP inh conf
C=CCNC(=O)Nc1ccc(Cl)cn1 | -10 | 43 | -5 | -7 | 8 | -1 | ·
COc1ccc(Nc2ncnc3scc(-c4ccc(OC)cc4)c23)cc1 | 14 | 50 | -2 | -29 | 22 | 3 | ·
COC(=O)c1cc(S(=O)(=O)NCc2ccc3c(c2)OCO3)cn1C | -4 | · | 3 | -16 | -1 | -3 | ·
COc1ccc(NC(=O)CCSCCc2ccccn2)cc1OC | -7 | -1 | 1 | 5 | 17 | 2 | ·
Cc1cccc(NCc2ccc(Br)cc2)n1 | 4 | · | -5 | -16 | -2 | -4 | ·
O=C(CNc1cccc(C(F)(F)F)c1)N/N=C/c1cccc(Br)c1 | 9 | 99* | 2 | 12 | 8 | 29* | 108*
Cc1ccccc1C(=O)NNC(=S)NC(=O)c1ccc(Cl)cc1Cl | -28 | 96* | · | · | 5 | -13 | 12
CCn1c(C)cc(/C=C2/SC(=S)NC2=O)c1C | 9 | -9 | -10 | -13 | 6 | 0 | ·
Cc1cc(NC(=O)CSc2ccc(-c3nc4cc(C)c(C)cc4[nH]3)cn2)no1 | 3 | 104* | 26 | 11 | 5 | 6 | 15
CC1(C)Cc2c(C#N)c(N3CCN(C(=O)c4ccccc4Cl)CC3)nc(-c3ccco3)c2CS1 | 20 | 5 | -3 | -8 | 11 | -4 | ·
COCCNC(=S)N1CCc2cc(OC)c(OC)cc2C1COc1ccc(C(C)C)cc1 (centres undefined) | 24 | 18 | -7 | 11 | 3 | -8 | ·
CCSc1nnc2n(N)c(=O)c3ccccc3n12 | · | -23 | · | · | · | · | ·
CCCn1c(SCC(=O)NCc2ccc(OC)cc2)n[nH]c1=O | -11 | -12 | -13 | -13 | -9 | 2 | ·
CCCCCC1CC(CC(=O)Nc2ccc([N+](=O)[O-])cc2)C(=O)O1 (centres undefined) | -4 | 101* | -1 | 0 | -15 | -1 | 104*
CCOc1ccc(/C=N/NC(=O)c2cc(-c3ccco3)nc3ccccc23)cc1 | -37 | 104* | 2 | -7 | 0 | -11 | 95*
CC(C)Cn1c(/C=N/Nc2nc3ccccc3[nH]2)nc2ccccc21 | 46 | -55 | · | · | · | -8 | ·
COc1ccc(C(=O)CC(=O)c2ccccc2O)cc1 | 3 | · | -1 | 7 | 5 | 3 | ·
Cc1ccc(CNC(=O)c2ccc([N+](=O)[O-])o2)cc1 | 47 | -14 | -27 | -6 | -6 | 1 | ·
CCOc1ccc(Cn2c3ccc(OC)cc3c3nc4ccccc4nc32)cc1 | · | 106* | 33 | 64 | 3 | 2 | -5
c1cc2c3c(cccc3c1)NC1(CCCCCC1)N2 | 8 | 107* | · | 8 | 52* | -5 | -4
Cc1ccc(Cn2nc(C)c(NC(=O)c3cc(-c4ccc5c(c4)OCO5)on3)c2C)cc1 | 15 | 106* | 10 | 27 | 1 | -1 | 68
COc1ccc(N(C)C(=O)C2CCN(S(=O)(=O)c3cccc4nonc34)CC2)cc1 | 18 | · | 0 | -11 | 6 | -3 | ·
Cc1ccc2nc(N3CCN(c4cccc(C)c4C)CC3)c3nnnn3c2c1 | -7 | 19 | · | 17 | 21 | 1 | ·
CCC(C)(C)c1ccc(Oc2ccc(N)cc2)cc1 | 12 | 108* | · | · | · | -9 | 125*
Cc1ccc(NC(c2ccccc2)c2nc3ccccc3[nH]c2=O)cc1 (centres undefined) | 19 | 102* | -4 | 2 | 2 | -4 | 10
SMILES | T cruzi inh | CHOP inhibitor | Beta cell apopt | CSC inhib | PREPL inhibitor | GRIN3A LBD mod | CHOP inh conf
BrC(=C\c1ccccc1)/C=N/n1cnnc1 | 50 | 106* | · | · | · | -4 | -22
C/C(=N\NC(=O)Cc1ccc(Cl)cc1)c1ccc(F)cc1 | -16 | · | -2 | -7 | -11 | -2 | ·
CC(=O)Nc1cc(C(=O)OCC(=O)c2ccccc2)ccc1C | -15 | 8 | 5 | -5 | -2 | 3 | ·
CCCCOc1ccc(S(=O)(=O)NNC(=O)C2Cc3c(ccc4ccccc34)O2)cc1 (centres undefined) | -3 | 98* | -5 | · | -1 | -9 | 59
COc1ccccc1-c1cc(C(F)(F)F)nc(S(=O)(=O)CCCC(=O)NCc2ccc(F)cc2)n1 | -37 | 100* | -29 | 77* | 5 | -3 | -95
C[C@@H]1CN(S(=O)C(C)(C)C)[C@H](CCO)/C1=C\CCO (some centres undefined) | · | · | · | · | · | 2 | ·
CN(C)c1ccc(CNCC2CCCO2)cc1 (centres undefined) | 11 | · | -8 | -7 | 4 | 0 | ·
O=C(CCCCCNC(=O)N1CCn2c1nc1ccccc12)NCCc1ccccc1 | 15 | · | -7 | -10 | 6 | 1 | ·
CC(=O)c1c(C)[nH]c(C(=O)OCC(=O)c2ccc(C)s2)c1C | · | · | -3 | 5 | -1 | -2 | ·
O=Cc1ccc(OCCOc2ccc([N+](=O)[O-])cc2)cc1 | 3 | · | 0 | 1 | 10 | 0 | ·
O=C(CSc1nc(-c2ccccc2)c(-c2ccccc2)[nH]1)Nc1ccc2c(c1)OCO2 | 2 | 102* | 1 | 14 | 7 | 13* | 19
CCCOc1ccc(/C=N/NC(=S)Nc2ccccc2[N+](=O)[O-])c(O)c1 | 8 | 101* | 108* | 89* | 5 | 12* | 32
Cc1ccc(C2CC2c2n[nH]c(=S)n2-c2ccc(C)cc2)cc1 (centres undefined) | 7 | 100* | -4 | -6 | -15 | -2 | 0
OC(CSc1c(Cl)cccc1Cl)CN1CCN(c2ccccc2F)CC1 (centres undefined) | 0 | 97* | 0 | 6 | -13 | -31 | 14
Nc1c(NCCN2CCOCC2)c2ccccc2oc1=O | -1 | 7 | -5 | · | 11 | -1 | ·
COc1cc([N+](=O)[O-])cc(/C=N/NC(=O)c2ccc(NC(=O)c3ccc(C)cc3)cc2)c1O | 8 | 105* | · | · | · | 21* | 49
O=C(CSc1nnc(SCc2ccccc2)s1)N/N=C/C=C\c1ccco1 | -6 | -3 | -6 | 5 | -6 | 0 | ·
CCOc1ccc(N2C(=O)/C(=C\c3ccc(O)c(OC)c3)S(=O)(=O)C2c2cccc([N+](=O)[O-])c2)cc1 (centres undefined) | -7 | 104* | -5 | -5 | 0 | 10* | 80*
CC1CCC(C(C)C)C(OC(=O)CSc2nc(N)cc(=O)[nH]2)C1 (centres undefined) | -9 | 40 | -10 | 13 | 13 | -1 | ·
Cc1nc2c(ccc3nc(NC(=O)c4ccc5c(c4)OCCO5)sc32)s1 | 57* | 100* | · | · | 10 | -1 | 43
Cc1cccc2cc3c(nc12)SC(=NCC1CCCO1)N(Cc1ccco1)C3 (centres undefined) | 48 | 103* | -7 | -3 | -3 | -3 | 48
